This is an account of results in ChEMBL document CHEMBL1275590, “Novel arylimidamides for treatment of visceral leishmaniasis” (Antimicrob Agents Chemother, 2010).

Series [1] can be described thus: Half life in Swiss Webster mouse at 4.9 mg/kg, iv by HPLC-MS/MS analysis. Format: ADME, organism-based. Further details: dose 4.9 mg/kg, route intravenous. As to conditions: in vivo. The essentials: (§1)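 Male Swiss Webster mice, n = 3 per time point. For i.v., the compound was dissolved in sterile water, diluted 1:1 with 2× saline, and given as a tail-vein bolus over ~10–20 s. For p.o., it was given by gavage in sterile water. Dose volume was 5 ml/kg. Terminal plasma was taken from 5 min to 72 h and measured by HPLC-MS/MS (calibration 2.5–10,000 nM). Parameters came from noncompartmental analysis.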

Series [2] in a line: Half life in Swiss Webster mouse at 66 mg/kg, po by HPLC-MS/MS analysis. Further details: dose 66 mg/kg, route oral. Format: ADME, organism-based. The settings on record: in vivo. The essentials:
as §1

The nature of series [3]: Half life in Swiss Webster mouse at 131 mg/kg, po by HPLC-MS/MS analysis. Format: ADME, organism-based. Also noted: dose 131 mg/kg, route oral. As to conditions: in vivo. The gist of the method: as §1
In series [4] the test system is Mus musculus. In words: Toxicity in BALB/c mouse assessed as tremor at 100 mg/kg/day, ip after second dose. It counts as organism-based. Further details: route intraperitoneal. The settings on record: in vivo. The gist of the method: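 Acute overt toxicity was checked in uninfected female BALB/c mice before the efficacy work. Compounds were given intraperitoneally once daily for 5 days, and mice were watched for clinical signs such as ruffled fur, hypoactivity, tremors, ataxia and startle, and for survival.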

Series [5] can be described thus: Cmax in Swiss Webster mouse at 4.9 mg/kg, iv by HPLC-MS/MS analysis. Also noted: dose 4.9 mg/kg, route intravenous. It counts as ADME, organism-based. As to conditions: in vivo. The gist of the method:
as §1

Series [6] in a line: Tmax in Swiss Webster mouse at 16.5 mg/kg, po by HPLC-MS/MS analysis. Format: ADME, organism-based. Further details: dose 16.5 mg/kg, route oral. As to conditions: in vivo. The gist of the method:
(§2)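 Male Swiss Webster mice (n = 3 per time point), single dose by oral gavage (sterile water solution) or tail-vein bolus i.v. (water diluted 1:1 with 2× saline, over ~10–20 s); dose volume 5 ml/kg. Terminal blood sampled from 5 min to 72 h postdose; plasma quantified by HPLC-MS/MS (positive-ion SRM). Noncompartmental analysis gave Cmax, Tmax, AUC0-∞, CL, Vss; bioavailability from p.o. versus i.v. exposure.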

A short description of series [7]: Oral bioavailability in Swiss Webster mouse at 16.5 mg/kg by HPLC-MS/MS analysis. It counts as ADME, organism-based. As to conditions: in vivo. The essentials: as §2
The nature of series [8]: Cmax in Swiss Webster mouse at 66 mg/kg, po by HPLC-MS/MS analysis. Format: ADME, organism-based. The settings on record: in vivo. Further details: dose 66 mg/kg, route oral. The essentials: as §1
Series [9] relates to Mus musculus. Nature of the series: AUC (0 to infinity) in Swiss Webster mouse at 131 mg/kg, po by HPLC-MS/MS analysis. Format: ADME, organism-based, Plasma. Also noted: dose 131 mg/kg, route oral, time infinity. As to conditions: in vivo. The gist of the method: as §1
In series [10] the test system is Mus musculus. Nature of the series: Toxicity in BALB/c mouse assessed as occurrence of tremor at 10 mg/kg/day, iv administered for five days measured on day 2. Format: organism-based. Further details: route intravenous. As to conditions: in vivo. The gist of the method:
(§3)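 Female BALB/c mice (n = 5 per dose), dosed once daily for 5 consecutive days p.o. (20 ml/kg) or i.v. (10 ml/kg) with compound in sterile water, prepared fresh daily under yellow light. Vehicle controls n = 5 per route. Clinical observations, body weights, serum chemistry and hematology on day 6 before necropsy; histopathology of formalin-fixed tissues. Chemistry analysed by one-way ANOVA with Dunnett's posttest.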

The subject of series [11] is Mus musculus. Nature of the series: Hepatotoxicity in BALB/c mouse assessed as AST level in serum at 10 mg/kg/day, iv administered for five days (Rvb= 65 U/L). It counts as toxicity, organism-based. Further details: route intravenous. The settings on record: in vivo.
Series [12] relates to Mus musculus. In words: Renal toxicity in BALB/c mouse assessed as blood urea nitrogen level in serum at 10 mg/kg/day, iv administered for five days (Rvb= 20 mg/dl). Also noted: route intravenous. As to conditions: in vivo. Format: organism-based. The gist of the method:
as §3

Series [13] concerns Mus musculus. Nature of the series: Renal toxicity in BALB/c mouse assessed as phosphorus level in serum at 10 mg/kg/day, iv administered for five days ((Rvb= 6.1 mg/dl). It counts as organism-based. As to conditions: in vivo. Also noted: route intravenous. The gist of the method: as §3
Series [14] has as its system Mus musculus. In words: Renal toxicity in BALB/c mouse assessed as blood urea nitrogen level in serum at 100 mg/kg/day, po administered for five days (Rvb= 29 mg/dl). Format: organism-based. Also noted: route oral. As to conditions: in vivo. The essentials:
as §3

The nature of series [15]: Induction of mutagenicity in Salmonella serovar Typhimurium TA 98 assessed as number of revertant colonies at 500 ug by Ames assay. Format: toxicity, Salmonella enterica subsp. enterica serovar Typhimurium. The gist of the method: (§4)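 Plate incorporation test, S. Typhimurium TA98 (and TA100), with or without Aroclor 1254-induced rat liver S9 (10% vol/vol). Compound dissolved in sterile water, serially diluted to 1–1,000 or 1–500 μg/plate. Positive controls: 2-nitrofluorene and sodium azide without S9, 2-aminoanthracene with S9; water and DMSO vehicle controls. Revertant colonies and background lawn scored; mutagen if mean revertants ≥2-fold solvent control. Single experiment.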
(In general: The Ames test detects mutagens through reverse mutation in bacteria.)

Series [16] is described as follows: Induction of mutagenicity in Salmonella serovar Typhimurium TA 100 assessed as number of revertant colonies at 1 ug by Ames assay. Format: toxicity, Salmonella enterica subsp. enterica serovar Typhimurium. The settings on record: in vivo. The essentials: (§5)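 Ames plate incorporation with S. Typhimurium TA98 and TA100, with or without Aroclor 1254-induced rat liver S9 (10% vol/vol). Compound was dissolved in sterile water and serially diluted to 1–500 μg/plate. Positive controls were 2-nitrofluorene and sodium azide without S9, and 2-aminoanthracene with S9; sterile water and DMSO served as vehicles. Revertant colonies and background lawn were scored. A mutagen was defined as a mean revertant count at least 2-fold over solvent control. Single experiment.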

Series [17] can be described thus: Induction of mutagenicity in Salmonella serovar Typhimurium TA 100 assessed as number of revertant colonies at 5 ug by Ames assay. As to conditions: in vivo. Format: toxicity, Salmonella enterica subsp. enterica serovar Typhimurium. The gist of the method: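 Plate incorporation method with TA100, with and without Aroclor 1254-induced rat liver S9 (10% vol/vol). Compound dissolved in sterile water, serially diluted; plates scored for revertant count and background lawn versus controls. Mutagen if mean revertants at least 2-fold over mean solvent control. Positive controls: 2-nitrofluorene and sodium azide without S9, 2-aminoanthracene with S9; water and DMSO vehicles.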

Series [18] is described as follows: Induction of mutagenicity in Salmonella serovar Typhimurium TA 100 assessed as number of revertant colonies at 10 ug by Ames assay. As to conditions: in vivo. It counts as toxicity, Salmonella enterica subsp. enterica serovar Typhimurium. The essentials: as §5
The next series has as its system Leishmania donovani. Nature of the series: Antileishmanial activity against Leishmania donovani promastigotes in BALB/c mouse assessed as inhibition of liver parasitemia at 100 mg/kg/day, po administered for five days. It counts as functional. Also noted: scale not given: the % may be the effect or the level left. The gist of the method: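 Murine VL model in L. donovani-infected mice. Compounds were dissolved in water and given i.p. or p.o. once daily for 5 days (4 days for one i.p. regimen). Liver parasitemia was compared with untreated controls by unpaired Student's t test, P ≤ 0.05.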

Series [19] can be described thus: Tmax in Swiss Webster mouse at 70 mg/kg, po by HPLC-MS/MS analysis. It counts as ADME, organism-based. Further details: dose 70 mg/kg, route oral. The settings on record: in vivo. The essentials:
as §2

Series [20] has as its system Mus musculus. Nature of the series: Hepatotoxicity in BALB/c mouse assessed as alkaline phosphatase in serum at 150 mg/kg/day, po administered for five days (Rvb= 129 U/L). Format: toxicity, organism-based. Further details: route oral. The settings on record: in vivo.
Series [21] can be described thus: Induction of mutagenicity in Salmonella serovar Typhimurium TA 98 assessed as number of revertant colonies at 1 ug by Ames assay in presence of Aroclor 1254-induced rat liver S9 metabolic activation system. Format: toxicity, subcellular, Salmonella enterica subsp. enterica serovar Typhimurium. The gist of the method: as §5
Series [22] is described as follows: Induction of mutagenicity in Salmonella serovar Typhimurium TA 98 assessed as number of revertant colonies at 500 ug by Ames assay in presence of Aroclor 1254-induced rat liver S9 metabolic activation system. Format: toxicity, subcellular, Salmonella enterica subsp. enterica serovar Typhimurium. The gist of the method:
as §4

The nature of series [23]: Drug level in Swiss Webster mouse kidney at 5 mg/kg, iv after 2 hrs by HPLC/UV analysis. As to conditions: read-out: Drug uptake.
Series [24] can be described thus: Drug level in Swiss Webster mouse kidney at 70 mg/kg, po after 2 hrs by HPLC/UV analysis. The settings on record: read-out: Drug uptake.

A word on the half-life: it is how long it takes for the measured level to halve. In general, Cmax refers to the peak of the concentration-time curve. A word on the Tmax: it is the time at which the peak concentration occurs. Usually bioavailability stands for the share of a dose that reaches the circulation, judged against a reference dose that is usually intravenous. A word on the AUC: it is concentration integrated over time. As for `CCOc1cc(NC(=N)c2ccccn2)ccc1-c1ccc(-c2ccc(NC(=N)c3ccccn3)cc2OCC)o1`, the half-life in series [1] is 18 h; in series [2], 30 h; in [3] it was 32 h. In addition, the Activity entry is “Toxic” with Mus musculus [4]; “Toxic” in the series on Mus musculus [10]; 80 U/L in the series with Mus musculus [11]; 24 mg/dL in the series with Mus musculus [12]; 8.1 mg/dL with Mus musculus [13]; 52 mg/dL in the series with Mus musculus [14]. Further, the Cmax in [5] was found to be 4.24 µM; in series [8] it was 0.4 µM. Further, the Tmax in [6] turned out to be 2 h. Moreover, in series [7], the bioavailability came to 3.3%. Also, the AUC in the series on Mus musculus [9] is 30 µM·h.
Turning to `CC(C)Oc1cc(NC(=N)c2ccccn2)ccc1-c1ccc(-c2ccc(NC(=N)c3ccccn3)cc2OC(C)C)o1`, the Activity was determined as 28 in [15]; 152 in series [16]; 145 in [17]; 148 in series [18]; 71% in the series on Leishmania donovani; 142 U/L in the series on Mus musculus [20]. Moreover, the Activity in [21] was found to be 43; in series [22], 47. Also, the Tmax in series [19] stood at 1 h. In addition, the results for the concentration at 2 h in series [23] and in series [24] were 12.7 µM and 30.3 µM, respectively.
